# Results as given in ChEMBL document CHEMBL4028818, “Tricyclic 4,4-dimethyl-3,4-dihydrochromeno[3,4-d]imidazole derivatives as microsomal prostaglandin E2 synthase-1 (mPGES-1) inhibitors: SAR and in vivo efficacy in hyperalgesia pain model” (Bioorg Med Chem Lett, 2017).
# Experiments:
# COX2 [1] = target: T1, COX2 (Homo sapiens, UniProt P35354); assay: Inhibition of recombinant human N-terminal His-tagged COX2 expressed in baculovirus infected Sf21 insect cells assessed as decrease in PGE2 release at 1 uM using arachidonic acid as substrate preincubated for 15 mins followed by arachidonic acid addition measured after 5 mins relative to control; conditions: probe arachidonic acid
# T1 sequence (P35354 whole entry): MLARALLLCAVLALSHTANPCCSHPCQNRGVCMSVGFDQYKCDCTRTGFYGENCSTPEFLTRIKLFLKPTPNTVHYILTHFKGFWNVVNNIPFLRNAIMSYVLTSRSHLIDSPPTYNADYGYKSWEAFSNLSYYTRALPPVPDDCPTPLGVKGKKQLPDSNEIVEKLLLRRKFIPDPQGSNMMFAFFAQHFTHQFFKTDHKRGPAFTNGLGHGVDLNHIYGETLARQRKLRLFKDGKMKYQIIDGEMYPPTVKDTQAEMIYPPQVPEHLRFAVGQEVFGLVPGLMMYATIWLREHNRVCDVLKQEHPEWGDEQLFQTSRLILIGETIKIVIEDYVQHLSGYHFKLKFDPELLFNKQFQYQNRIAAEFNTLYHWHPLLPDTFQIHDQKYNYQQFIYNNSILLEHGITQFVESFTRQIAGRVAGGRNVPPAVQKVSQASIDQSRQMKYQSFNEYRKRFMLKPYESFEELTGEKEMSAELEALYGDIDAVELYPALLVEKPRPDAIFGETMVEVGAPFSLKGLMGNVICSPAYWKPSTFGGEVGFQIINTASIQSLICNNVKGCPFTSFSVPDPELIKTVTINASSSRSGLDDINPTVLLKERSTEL
# Cytochrome P450 2C19 = Cytochrome P450 2C19 (Homo sapiens, UniProt P33261); assay: Inhibition of CYP2C19 in human liver microsomes at 1 uM measured after 40 mins in presence of NADPH by LC/MS/MS analysis; type: ADME
# Cytochrome P450 2C19, sequence (P33261 whole entry, canonical isoform): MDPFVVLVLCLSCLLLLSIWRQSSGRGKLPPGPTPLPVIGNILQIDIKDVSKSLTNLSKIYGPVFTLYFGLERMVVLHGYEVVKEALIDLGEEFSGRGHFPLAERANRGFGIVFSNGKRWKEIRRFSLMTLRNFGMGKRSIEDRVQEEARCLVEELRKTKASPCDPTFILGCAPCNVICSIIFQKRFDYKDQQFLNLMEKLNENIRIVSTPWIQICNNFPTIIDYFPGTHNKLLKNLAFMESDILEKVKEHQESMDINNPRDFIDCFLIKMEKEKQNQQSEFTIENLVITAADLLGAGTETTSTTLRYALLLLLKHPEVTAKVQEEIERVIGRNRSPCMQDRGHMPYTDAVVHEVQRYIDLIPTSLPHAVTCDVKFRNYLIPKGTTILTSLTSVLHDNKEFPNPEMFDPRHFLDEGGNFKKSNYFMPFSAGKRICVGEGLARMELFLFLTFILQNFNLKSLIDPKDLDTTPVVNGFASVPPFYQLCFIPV
# Outline: (§1)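 CYP isoforms 1A2, 2D6, 3A4, 2C9 and 2C19 were tested at 1 and 10 µM. Results are % inhibition compared with a no-inhibitor control, run in triplicate.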
# [2] = target: T2, Prostaglandin E synthase (Homo sapiens) (UniProt O14684); assay: Inhibition of recombinant human mPGES-1 expressed in CHO cells assessed as reduction in PGE2 formation at 1 uM using PGH2 a substrate preincubated for 10 mins followed by substrate addition measured after 1 min relative to control; type: cell-based
# T2 sequence (whole entry): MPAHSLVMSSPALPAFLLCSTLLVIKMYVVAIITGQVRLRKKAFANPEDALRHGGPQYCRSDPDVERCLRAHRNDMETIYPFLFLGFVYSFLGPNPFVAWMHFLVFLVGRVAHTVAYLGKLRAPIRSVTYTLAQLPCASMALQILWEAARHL
# Outline: (§2)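 mPGES-1 enzyme inhibition. % inhibition values are means of two experiments in duplicate. IC50 values were derived from graphs of at least two experiments in duplicate.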
# CYP2D6 = CYP2D6 (Homo sapiens, UniProt P10635); assay: Inhibition of CYP2D6 in human liver microsomes at 10 uM measured after 20 mins in presence of NADPH by LC/MS/MS analysis relative to control; type: ADME; conditions: liver microsomes; outline: as §1
# CYP2D6, sequence (P10635 whole entry): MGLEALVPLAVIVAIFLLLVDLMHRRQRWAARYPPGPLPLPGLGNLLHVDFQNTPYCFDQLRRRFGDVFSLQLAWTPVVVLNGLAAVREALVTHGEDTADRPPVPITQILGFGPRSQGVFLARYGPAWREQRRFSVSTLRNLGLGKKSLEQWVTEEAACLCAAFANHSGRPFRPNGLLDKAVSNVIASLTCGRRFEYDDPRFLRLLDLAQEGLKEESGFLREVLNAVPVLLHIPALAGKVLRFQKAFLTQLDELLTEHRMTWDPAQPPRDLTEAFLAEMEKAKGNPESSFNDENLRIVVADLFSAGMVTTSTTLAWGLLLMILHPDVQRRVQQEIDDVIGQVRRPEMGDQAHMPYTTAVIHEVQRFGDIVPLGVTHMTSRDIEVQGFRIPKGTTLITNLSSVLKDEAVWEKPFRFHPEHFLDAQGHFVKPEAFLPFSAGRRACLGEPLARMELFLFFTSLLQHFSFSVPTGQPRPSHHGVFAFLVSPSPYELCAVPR
# [3] = target: Prostaglandin G/H synthase 1 (Homo sapiens, UniProt P23219); assay: Inhibition of COX1 in human U937 cells assessed as decrease in PGE2 release using arachidonic acid as substrate preincubated for 15 mins followed by arachidonic acid addition measured after 5 mins; type: cell-based
# Prostaglandin G/H synthase 1, sequence (P23219 whole entry): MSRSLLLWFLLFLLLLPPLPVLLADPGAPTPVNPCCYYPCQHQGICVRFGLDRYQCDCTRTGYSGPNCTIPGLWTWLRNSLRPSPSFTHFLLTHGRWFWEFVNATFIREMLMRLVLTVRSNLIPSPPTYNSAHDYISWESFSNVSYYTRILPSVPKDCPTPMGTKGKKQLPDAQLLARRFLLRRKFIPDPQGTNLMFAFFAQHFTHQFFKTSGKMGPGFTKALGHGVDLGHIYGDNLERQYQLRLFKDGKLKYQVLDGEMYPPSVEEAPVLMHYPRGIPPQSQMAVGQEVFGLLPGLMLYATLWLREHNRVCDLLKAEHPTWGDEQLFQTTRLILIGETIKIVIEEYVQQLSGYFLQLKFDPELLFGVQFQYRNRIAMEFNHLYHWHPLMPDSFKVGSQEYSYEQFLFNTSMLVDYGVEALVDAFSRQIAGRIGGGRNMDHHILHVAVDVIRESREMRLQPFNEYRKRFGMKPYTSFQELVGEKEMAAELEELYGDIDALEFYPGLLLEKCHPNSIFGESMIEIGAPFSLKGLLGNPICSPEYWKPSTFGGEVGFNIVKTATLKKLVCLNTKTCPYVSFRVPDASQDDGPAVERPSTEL
# Prostaglandin E synthase [4] = target: T3, Prostaglandin E synthase (Homo sapiens, UniProt O14684); assay: Inhibition of mPGES-1 in human A549 cells assessed as decrease in IL1beta induced PGE2 release preincubated for 30 mins followed by IL-1beta addition after 16 to 20 hrs by HTRF method; type: cell-based
# T3 sequence (O14684 whole entry): T2 sequence (whole entry)
# [5] = target: T2, Prostaglandin E synthase (Homo sapiens); assay: Inhibition of recombinant human mPGES-1 expressed in CHO cells assessed as reduction in PGE2 formation at 10 uM using PGH2 a substrate preincubated for 10 mins followed by substrate addition measured after 1 min relative to control; type: cell-based; outline: as §2
# Cytochrome P450 3A4 = Cytochrome P450 3A4 (Homo sapiens, UniProt P08684); assay: Inhibition of CYP3A4 in human liver microsomes at 1 uM measured after 20 mins in presence of NADPH by LC/MS/MS analysis; type: ADME; outline: as §1
# Cytochrome P450 3A4, sequence (P08684 whole entry): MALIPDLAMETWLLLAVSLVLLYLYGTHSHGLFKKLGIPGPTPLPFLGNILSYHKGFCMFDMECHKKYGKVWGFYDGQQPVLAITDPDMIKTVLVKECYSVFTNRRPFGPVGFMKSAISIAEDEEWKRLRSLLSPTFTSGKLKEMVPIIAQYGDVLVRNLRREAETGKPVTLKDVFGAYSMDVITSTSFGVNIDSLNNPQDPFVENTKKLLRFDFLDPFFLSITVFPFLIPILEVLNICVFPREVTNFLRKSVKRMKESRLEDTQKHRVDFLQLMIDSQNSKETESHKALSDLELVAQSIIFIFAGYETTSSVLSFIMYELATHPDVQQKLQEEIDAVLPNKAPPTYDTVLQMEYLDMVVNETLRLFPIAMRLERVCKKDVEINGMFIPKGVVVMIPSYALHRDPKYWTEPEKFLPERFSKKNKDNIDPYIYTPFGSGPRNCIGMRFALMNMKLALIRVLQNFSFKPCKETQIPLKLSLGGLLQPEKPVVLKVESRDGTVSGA
# Cytochrome P450 2D6 = Cytochrome P450 2D6 (Homo sapiens, UniProt P10635); assay: Inhibition of CYP2D6 in human liver microsomes at 1 uM measured after 20 mins in presence of NADPH by LC/MS/MS analysis; type: ADME; outline: as §1
# Cytochrome P450 2D6, sequence (P10635 whole entry): as the sequence (P10635 whole entry) above
# [6] = target: T4, Prostaglandin G/H synthase 2 (Homo sapiens, UniProt P35354); assay: Inhibition of recombinant human N-terminal His-tagged COX2 expressed in baculovirus infected Sf21 insect cells assessed as decrease in PGE2 release using arachidonic acid as substrate preincubated for 15 mins followed by arachidonic acid addition measured after 5 mins
# T4 sequence (P35354 whole entry): T1 sequence (P35354 whole entry)
# [7] = Metabolic stability in human liver microsomes assessed as parent compound remaining at 1 uM after 60 mins in presence of NADPH by LC/MS/MS analysis; type: ADME, microsome; conditions: read-out: Stability
# Outline: (§3)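 Compound at 1.0 µM was incubated with liver microsomes (1.0 mg/mL protein) at 37 °C for 60 min. Samples were analysed by LC/MS/MS as % parent remaining. Run in triplicate.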
# Cytochrome P450 2C9 = Cytochrome P450 2C9 (Homo sapiens, UniProt P11712); assay: Inhibition of CYP2C9 in human liver microsomes at 1 uM measured after 20 mins in presence of NADPH by LC/MS/MS analysis; type: ADME; outline: as §1
# Cytochrome P450 2C9, sequence (P11712 whole entry): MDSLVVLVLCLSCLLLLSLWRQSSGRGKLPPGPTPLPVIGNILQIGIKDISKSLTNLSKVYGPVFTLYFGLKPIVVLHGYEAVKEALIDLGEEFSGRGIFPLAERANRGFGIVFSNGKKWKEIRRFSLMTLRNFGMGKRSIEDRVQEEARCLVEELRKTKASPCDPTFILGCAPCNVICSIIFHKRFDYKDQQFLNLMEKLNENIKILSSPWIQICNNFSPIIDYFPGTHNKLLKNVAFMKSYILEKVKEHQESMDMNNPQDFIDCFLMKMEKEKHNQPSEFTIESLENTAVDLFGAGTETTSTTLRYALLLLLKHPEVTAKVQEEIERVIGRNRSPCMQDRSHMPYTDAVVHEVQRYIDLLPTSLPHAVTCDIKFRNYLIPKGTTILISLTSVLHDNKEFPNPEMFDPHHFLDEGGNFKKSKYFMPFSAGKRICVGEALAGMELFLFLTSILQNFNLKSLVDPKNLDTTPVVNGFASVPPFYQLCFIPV
# Cytochrome P450 1A2 = target: T5, Cytochrome P450 1A2 (Homo sapiens, UniProt P05177); assay: Inhibition of CYP1A2 in human liver microsomes at 1 uM measured after 20 mins in presence of NADPH by LC/MS/MS analysis; type: ADME; outline: as §1
# T5 sequence (P05177 whole entry): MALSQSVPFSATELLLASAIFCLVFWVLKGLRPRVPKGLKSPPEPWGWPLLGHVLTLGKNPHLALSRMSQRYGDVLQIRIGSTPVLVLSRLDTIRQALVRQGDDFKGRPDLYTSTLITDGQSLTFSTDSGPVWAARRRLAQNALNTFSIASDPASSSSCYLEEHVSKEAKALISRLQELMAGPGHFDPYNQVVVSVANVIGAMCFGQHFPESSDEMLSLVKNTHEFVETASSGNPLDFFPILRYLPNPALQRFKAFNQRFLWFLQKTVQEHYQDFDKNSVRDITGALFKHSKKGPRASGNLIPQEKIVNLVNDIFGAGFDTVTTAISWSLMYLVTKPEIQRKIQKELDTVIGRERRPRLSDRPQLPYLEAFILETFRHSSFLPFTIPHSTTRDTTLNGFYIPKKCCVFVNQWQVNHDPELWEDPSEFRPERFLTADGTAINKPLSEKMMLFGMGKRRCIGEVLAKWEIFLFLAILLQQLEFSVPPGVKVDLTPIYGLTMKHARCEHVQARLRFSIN
# CYP2C9 = CYP2C9 (Homo sapiens, UniProt P11712); assay: Inhibition of CYP2C9 in human liver microsomes at 10 uM measured after 20 mins in presence of NADPH by LC/MS/MS analysis relative to control; type: ADME; outline: as §1
# CYP2C9, sequence (P11712 whole entry): as the sequence (P11712 whole entry) above
# COX2 [8] = target: T1, COX2; assay: Inhibition of recombinant human N-terminal His-tagged COX2 expressed in baculovirus infected Sf21 insect cells assessed as decrease in PGE2 release at 10 uM using arachidonic acid as substrate preincubated for 15 mins followed by arachidonic acid addition measured after 5 mins relative to control; conditions: probe arachidonic acid
# [9] = Metabolic stability in rat liver microsomes assessed as parent compound remaining at 1 uM after 60 mins in presence of NADPH by LC/MS/MS analysis; type: ADME, microsome; conditions: read-out: Stability; outline: as §3
# CYP3A4 = CYP3A4 (Homo sapiens, UniProt P08684); assay: Inhibition of CYP3A4 in human liver microsomes at 10 uM measured after 20 mins in presence of NADPH by LC/MS/MS analysis relative to control; type: ADME; outline: as §1
# CYP3A4, sequence (P08684 whole entry): as the sequence (P08684 whole entry) above
# Prostaglandin E synthase [10] = target: T3, Prostaglandin E synthase; assay: Inhibition of recombinant human mPGES-1 expressed in CHO cells assessed as reduction in PGE2 formation using PGH2 a substrate preincubated for 10 mins followed by substrate addition measured after 1 min; type: cell-based; outline: as §2
# [11] = Metabolic stability in Guinea pig liver microsomes assessed as parent compound remaining at 1 uM after 60 mins in presence of NADPH by LC/MS/MS analysis; type: ADME, Cavia porcellus, microsome; conditions: read-out: Stability; outline: as §3
# Cavia porcellus = assay: Analgesic activity in Dunkin Hartley guinea pig hyperalgesia pain model assessed as inhibition of LPS-induced thermal hyperalgesia at 10 mg/kg, po qd administered 1 hr prior to LPS stimulation measured after 4.5 hrs by plantar test relative to control; type: functional
# Outline: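 LPS was injected into the guinea pig plantar to induce thermal hyperalgesia, and compound was given orally. Response is expressed as % hyperalgesia, with a saline-injected naive group as 0% and the vehicle-treated LPS group as 100%. Values are mean ± SEM, n = 8 per dose group.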
smiles,measurement,setting,value
CC1(C)Oc2cc(-c3cccc(C(F)(F)F)c3)ccc2-c2[nH]c(-c3c(F)cccc3Cl)nc21,"inhibition at 5 min, 1 µM",COX2 [1],2.65%
same,inhibition (INH),Cytochrome P450 2C19,Not Active
same,inhibition,[2],91.4%
same,"inhibition at 20 min, 10 µM",CYP2D6,56%
same,IC50,[3],8350 nM
same,IC50,Prostaglandin E synthase [4],616 nM
same,inhibition,[5],94.6%
same,inhibition (INH),Cytochrome P450 3A4,Not Active
same,inhibition (INH),Cytochrome P450 2D6,Not Active
same,IC50,[6],> 10000 nM
same,"remaining at 1 h, 1 µM",[7],89%
same,inhibition (INH),Cytochrome P450 2C9,Not Active
same,inhibition (INH),Cytochrome P450 1A2,Not Active
same,"inhibition at 20 min, 10 µM",CYP2C9,35%
same,"inhibition at 5 min, 10 µM",COX2 [8],27.4%
same,"remaining at 1 h, 1 µM",[9],99%
same,"inhibition at 20 min, 10 µM",CYP3A4,37%
same,IC50,Prostaglandin E synthase [10],92.9 nM
same,"remaining at 1 h, 1 µM",[11],93%
O=C(O)Cc1ccccc1Nc1c(Cl)cccc1Cl [DICLOFENAC],inhibition in vivo at 10 mg/kg,Cavia porcellus,80%
CC1(C)Oc2cc(C#Cc3ccccc3C(F)(F)F)ccc2-c2nc(-c3c(C#N)cccc3C#N)[nH]c21,inhibition (INH),Cytochrome P450 2C19,Not Active
same,"inhibition at 20 min, 10 µM",CYP2D6,29%
same,IC50,Prostaglandin E synthase [4],298 nM
same,inhibition (INH),Cytochrome P450 3A4,Not Active
same,inhibition (INH),Cytochrome P450 2D6,Not Active
same,"remaining at 1 h, 1 µM",[7],81%
same,inhibition (INH),Cytochrome P450 2C9,Not Active
same,inhibition (INH),Cytochrome P450 1A2,Not Active
same,"inhibition at 20 min, 10 µM",CYP2C9,32%
same,"inhibition at 20 min, 10 µM",CYP3A4,24%
same,IC50,Prostaglandin E synthase [10],15.9 nM
same,"remaining at 1 h, 1 µM",[11],100%
